Laboratory results reported in ChEMBL document CHEMBL4765243, “Discovery of Novel Bromophenol-Thiosemicarbazone Hybrids as Potent Selective Inhibitors of Poly(ADP-ribose) Polymerase-1 (PARP-1) for Use in Cancer” (J Med Chem, 2019).
Calls of active or inactive are those of the source. The rule behind the calls is not given here.

Legend:
[1] = molecular target: T1, Poly [ADP-ribose] polymerase 1 (Homo sapiens, UniProt P09874); test: Inhibition of PARP-1 in human SKOV3 cells assessed as decrease in MCM6 protein expression level at 2.5 to 10 uM incubated for 48 hrs by western blot analysis; type: cell-based; settings: SK-OV-3, dose 2.5-10 µM
T1 sequence (P09874 whole entry): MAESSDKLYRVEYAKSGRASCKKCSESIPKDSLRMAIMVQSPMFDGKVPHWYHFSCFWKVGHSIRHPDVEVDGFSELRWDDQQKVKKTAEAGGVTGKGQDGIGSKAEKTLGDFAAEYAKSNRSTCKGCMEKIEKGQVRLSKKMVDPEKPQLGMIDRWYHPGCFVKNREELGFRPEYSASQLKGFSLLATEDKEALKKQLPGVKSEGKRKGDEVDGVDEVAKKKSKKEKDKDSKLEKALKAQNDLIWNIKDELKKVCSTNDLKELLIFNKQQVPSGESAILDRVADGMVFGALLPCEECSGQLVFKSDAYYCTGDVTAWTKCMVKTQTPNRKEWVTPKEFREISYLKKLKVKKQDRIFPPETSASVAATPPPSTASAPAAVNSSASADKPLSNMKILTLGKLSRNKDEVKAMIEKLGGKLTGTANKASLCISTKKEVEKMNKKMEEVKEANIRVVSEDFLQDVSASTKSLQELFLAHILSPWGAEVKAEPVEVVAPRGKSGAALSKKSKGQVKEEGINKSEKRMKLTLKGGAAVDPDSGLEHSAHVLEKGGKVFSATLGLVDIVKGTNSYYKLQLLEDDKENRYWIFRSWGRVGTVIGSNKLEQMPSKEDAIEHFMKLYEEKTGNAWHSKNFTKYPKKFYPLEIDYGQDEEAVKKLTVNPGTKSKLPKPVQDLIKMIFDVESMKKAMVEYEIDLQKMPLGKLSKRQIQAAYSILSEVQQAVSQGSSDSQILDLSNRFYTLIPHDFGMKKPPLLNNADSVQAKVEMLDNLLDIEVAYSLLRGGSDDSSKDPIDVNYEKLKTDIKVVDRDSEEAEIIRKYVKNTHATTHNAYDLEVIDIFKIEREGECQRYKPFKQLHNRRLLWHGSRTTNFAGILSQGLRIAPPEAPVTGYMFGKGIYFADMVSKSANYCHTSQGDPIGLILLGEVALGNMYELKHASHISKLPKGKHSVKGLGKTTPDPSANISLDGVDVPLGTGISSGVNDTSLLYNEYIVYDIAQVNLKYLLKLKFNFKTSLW
Summary of the method: (§1)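 SK-OV-3 cells were grown in McCOY's 5A, seeded in 6-well plates and treated for 48 h. Lysate proteins were separated by 8-15 % SDS-PAGE and transferred to PVDF membranes. Membranes were blocked in 5 % nonfat milk, probed with primary antibody overnight at 4 °C and with HRP secondary antibody for 1 h at room temperature, then detected by enhanced chemiluminescence. Images are representative of 3 independent experiments.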

[2] = test system: SK-OV-3; test: Induction of autophagy in human SKOV3 cells assessed as increase in Atg-14 protein level at 10 uM incubated for 48 hrs by western blot analysis; type: functional, cell-based
Summary of the method: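 SK-OV-3 cells seeded in 6-well plates, treated 48 h. Protein lysates separated on 8-15 % SDS-PAGE and transferred to PVDF. Membranes blocked in 5 % nonfat milk, probed with primary antibody overnight at 4 °C, then secondary antibody 1 h at room temperature. Bands detected by enhanced chemiluminescence.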

[3] = molecular target: T1, Poly [ADP-ribose] polymerase 1; test: Inhibition of PARP-1 in human SKOV3 cells assessed as intracellular poly-ADP ribose level at 2.5 to 10 uM incubated for 48 hrs by Western blot analysis; type: cell-based; settings: SK-OV-3, dose 2.5-10 µM; summary of the method: as §1
[4] = test system: SK-OV-3; test: Antitumor activity against human SKOV3 cells xenografted in Balb/c nude mouse assessed as reduction in Ki67 expression in tumor at 25 to 50 mg/kg, po for 21 days by immunohistochemistry analysis; type: functional, organism-based; settings: dose 25-50 mg/kg, time 21.0 day
Summary of the method: (§2)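 SK-OV-3 xenografts in female BALB/c nude mice were dosed orally at 25 or 50 mg/kg in 0.5% CMC-Na for 21 days. Tumours were then snap-frozen in liquid nitrogen or fixed in 10% neutral-buffered formalin. Analysis used western blotting, H&E and immunohistochemistry on paraffin sections (Ki67, γ-H2AX).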

[5] = Cmax in Sprague-Dawley rat at 10 mg/kg, po by LC/MS/MS analysis; type: ADME, organism-based; parameters: route oral, dose 10 mg/kg; settings: in vivo
Summary of the method: (§3)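 Male Sprague-Dawley rats, 4 per group, dosed once orally at 10 mg/kg or intravenously at 2 mg/kg. Blood taken from the saphenous vein for plasma. Drug levels measured by LC-MS-MS, with parameters derived by noncompartmental analysis.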

[6] = Total plasma clearance in Sprague-Dawley rat at 2 mg/kg, iv by LC/MS/MS analysis; type: ADME, organism-based; summary of the method: as §3
[7] = Subacute toxicity in SPF Kunming mouse assessed as induction of death at 1000 mg/kg, po administered for 14 days and measured on day 14; type: organism-based; settings: in vivo, 336 h, time 14 day
Summary of the method: (§4)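 Twenty SPF Kunming mice (18 - 22 g), half male and half female, randomised into 2 groups of 5 males + 5 females. Treated group dosed orally at 1000 mg/kg once daily for 14 days. Death, clinical signs and body weight monitored. After 14 days: isoflurane anaesthesia, decapitation, tissues collected for H&E histology.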

[8] = test system: L02; test: Cytotoxicity against human HL7702 cells assessed as cell growth inhibition incubated for 48 hrs by MTT assay; type: cell-based; settings: L02, 48 h
Summary of the method: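 Cells seeded in 96-well plates and exposed to compounds for 48 h; viability read by MTT. Each experiment repeated three times. SK-OV-3 grown in McCOY's 5A, Bel-7402 and HL-7702 in RPMI-1640, HepG2 in DMEM, Caco-2 in MEM.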

[9] = Subacute toxicity in SPF Kunming mouse assessed as clinical changes at 1000 mg/kg, po administered for 14 days and measured on day 14; type: organism-based; settings: in vivo, 336 h, time 14 day; summary of the method: as §4
[10] = test system: SK-OV-3; test: Antitumor activity against human SKOV3 cells xenografted in Balb/c nude mouse assessed as tumor growth inhibition at 50 mg/kg, po for 21 days and measured every third day; settings: SK-OV-3, po, 504 h, read-out: INH
[11] = Tmax in Sprague-Dawley rat at 10 mg/kg, po by LC/MS/MS analysis; type: ADME, organism-based; settings: in vivo; summary of the method: as §3
[12] = test system: SK-OV-3; test: Induction of autophagy in human SKOV3 cells transfected with GFP-LC3 assessed as increase in LC3 dot accumulation at 10 uM incubated for 48 hrs by TEM analysis; type: functional, cell-based; settings: in the assay text read “fluorescence microscopy” for “TEM analysis”
Summary of the method: (§5)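 SK-OV-3 cells on glass coverslips infected with Ad-mCherry-GFP-LC3B for 24 h. Cells then treated at 10 µM for 48 h, fixed in 4% paraformaldehyde and examined by fluorescence microscopy.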

[13] = test system: SK-OV-3; test: Induction of autophagy in human SKOV3 cells assessed as increase in fluorescence intensity t 10 uM incubated for 48 hrs by immunofluorescence analysis; type: functional, cell-based; summary of the method: as §5
[14] = molecular target: T1, Poly [ADP-ribose] polymerase 1; settings: dose 100.0 nM, time 30.0 min
[15] = molecular target: T1, Poly [ADP-ribose] polymerase 1; test: Inhibition of PARP-1 in human SKOV3 cells assessed as decrease in MCM5 protein expression level at 2.5 to 10 uM incubated for 48 hrs by western blot analysis; type: cell-based; settings: SK-OV-3, dose 2.5-10 µM; summary of the method: as §1
[16] = molecular target: T1, Poly [ADP-ribose] polymerase 1; test: Inhibition of PARP-1 in human SKOV3 cells assessed as increase in gammaH2AX expression level at 2.5 to 10 uM incubated for incubated for 48 hrs by western blot analysis; type: cell-based; settings: SK-OV-3, dose 2.5-10 µM; summary of the method: as §1
[17] = test system: SK-OV-3; test: Induction of autophagy in human SKOV3 cells assessed as LC3-I protein expression at 10 uM incubated for 48 hrs by western blot analysis; type: functional, cell-based
Summary of the method: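 SK-OV-3 cells in 6-well plates treated 48 h. Lysates separated by 8-15% SDS-PAGE and transferred to PVDF. Membranes blocked in 5% milk and probed overnight at 4 °C with LC3 or Beclin 1 antibodies. HRP secondary applied 1 h at room temperature; detection by ECL.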

[18] = test system: HepG2; test: Antiproliferative activity against human HepG2 cells assessed as cell growth inhibition at 20 uM incubated for 48 hrs by MTT assay relative to control; type: functional
[19] = test system: SK-OV-3; test: Induction of apoptosis in human SKOV3 cells assessed as increase in Bax expression at 2.5 to 10 uM incubated for 48 hrs by western blot analysis; type: functional, cell-based; settings: dose 2.5-10 µM
[20] = molecular target: T1, Poly [ADP-ribose] polymerase 1; test: Inhibition of PARP-1 in human SKOV3 cells assessed as increase in gammaH2AX expression level by immunofluorescence analysis; type: cell-based; settings: SK-OV-3
[21] = Toxicity in Balb/c nude mouse xenografted with human SKOV3 cells assessed as histological changes in heart at 25 to 50 mg/kg, po for 21 days by H and E staining based microscopic analysis; type: organism-based; settings: in vivo, 504 h, dose 25-50 mg/kg, time 21 day; summary of the method: as §2
[22] = Toxicity in Balb/c nude mouse xenografted with human SKOV3 cells assessed as change in body weight at 50 mg/kg, po for 21 days and measured every third day; type: organism-based; settings: in vivo, 504 h, time 21 day
Summary of the method: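 Female BALB/c nu/nu mice, 6-8 weeks old, kept under SPF conditions. Each received 5×10^6 SK-OV-3 cells s.c. At 80–120 mm3 tumour volume, mice were split into four groups (n=6). […] Caliper measurement every three days; volume = X × (Y2/2).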

[23] = AUC (0 to infinity) in Sprague-Dawley rat at 10 mg/kg, po by LC/MS/MS analysis; type: ADME, organism-based; parameters: time infinity, route oral, dose 10 mg/kg; settings: in vivo

COc1cc(/C=N/NC(N)=S)c(Br)c(Br)c1OC
inhibition [1]: Active
Activity [2]: Active
inhibition [3]: Active
Activity [4]: Active
Cmax [5]: 19.9 nM
clearance [6]: 88.7 mL/min/kg
Activity [7]: Non-Toxic
IC50 [8]: 13.3 µM
Activity [9]: Non-Toxic
inhibition in vivo at 50 mg/kg [10]: 58.7%
Tmax [11]: 2.5 h
Activity [12]: Active
Activity [13]: Active
inhibition [14]: 84.6%
inhibition [15]: Active
inhibition [16]: Active
Activity [17]: Active
inhibition at 20 µM [18]: 71.6%
Activity [19]: Active
inhibition [20]: Active
Activity [21]: Non-Toxic
Activity [22]: Non-Toxic
AUC [23]: 0.0839 µM·h
